The text below walks through data of ChEMBL document CHEMBL2150948, “Quinolinyl Pyrimidines: Potent Inhibitors of NDH-2 as a Novel Class of Anti-TB Agents” (ACS Med Chem Lett, 2012).

Values after ≈ are worked out from the molar mass of the structure shown.

A short description of data set [1]: Inhibition of Mycobacterium tuberculosis NDH-2 by UV spectrophotometry. The essentials:
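Purified Mtb NDH-2 at 1 nM in 50 mM Hepes-NaOH pH 7.5 with 100 mM NaCl, 0.008% Brij-35 and 300 μM NADH; reaction started with 50 μM menadione, run 1 h at 37 °C. NADH oxidation followed as fall in absorbance at 340 nm. Screening at 20 μM, then concentration-response for IC50.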

For data set [2], the system named is Mycobacterium tuberculosis. Kind of data set: Antimycobacterial activity against Mycobacterium tuberculosis assessed as growth inhibition after 5 days by MABA/resazurin assay. It counts as functional. To be noted: 120 h.
Data set [3] is described as follows: Solubility of the compound in 0.1 M phosphate buffer after 24 hrs by UV/MS analysis. It counts as physicochemical. The essentials: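 Solubility measured in presence of 2% (v/v) DMSO.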
The subject of a further data set is Saccharomyces cerevisiae. Kind of data set: Antimicrobial activity against Saccharomyces cerevisiae. It counts as organism-based.
The nature of data set [4]: Toxicity in RBC assessed as hemolysis. It counts as cell-based. To be noted: erythrocyte.
Data set [5] can be described thus: Partition coefficient, log D of the compound. It counts as physicochemical. As to conditions: octanol/water.
Data set [6] in a line: Intrinsic clearance in mouse microsomes assessed per mg protein at 100 uM by HPLC analysis. It counts as ADME, Microsome.
Data set [7] is described as follows: Fraction unbound in plasma at 20 uM after 18 hrs by equilibrium dialysis method. It counts as ADME, cell-free. (Equilibrium dialysis compares concentrations on both sides of a semipermeable membrane.)

On to `COc1cccc(-c2cc(N)c3cc(Nc4cc(-c5ccc(Cl)cc5)nc(N)n4)ccc3n2)c1`, for which the IC50 – broadly, the concentration that inhibits the measured activity by half – in data set [1] is less than 260 nM. Moreover, the MIC in data set [2] was found to be 2.13 µM (≈ 0.999 µg/mL).
For `Nc1nc(Nc2ccc3nc(-c4ccc(F)cc4)cc(N)c3c2)cc(-c2cccc(Cl)c2)n1`, the concentration in solution in data set [3] (solubility at 24 h) was 15 µM (≈ 6.85 µg/mL). In data set [1], this molecule displayed an IC50 of 50 nM. Besides, the results for the MIC (in the data set on Saccharomyces cerevisiae; in data set [2]) were more than 32 µg/mL and 2.19 µM (≈ 1 µg/mL), respectively. Further, the MHC in data set [4] is more than 32 µg/mL. For the same molecule, the log distribution coefficient (logD) (in general, the decadic logarithm of the distribution of all forms, ionised or not, between an organic phase and buffer at a given pH) in data set [5] was 3.06.
Take `Cc1cc(Nc2ccc3nc(-c4ccc(F)cc4)cc(N)c3c2)nc(N)n1`: the IC50 in data set [1] was found to be 601 nM. Also, the MIC in data set [2] is 22.2 µM (≈ 8 µg/mL).
In the case of `Nc1nc(Nc2ccc3nc(-c4ccc(F)cc4)cc(N)c3c2)cc(-c2ccc(Cl)cc2)n1`, the solubility (in general, how much of the substance goes into solution per volume) at 24 h in data set [3] amounted to 6 µM (≈ 2.74 µg/mL). The same molecule registered an IC50 in data set [1] of 43 nM. The MIC with Saccharomyces cerevisiae was more than 32 µg/mL; in data set [2], 1.91 µM (≈ 0.873 µg/mL). In addition, the intrinsic metabolic clearance (microsomal CLint) (commonly the capacity of the preparation to metabolise the compound, expressed as a volume cleared per time) at 100 µM in data set [6] was found to be 13.4 µL/min/mg. Also, the MHC in data set [4] was more than 32 µg/mL. Also, the fraction unbound – broadly, the share of the substance not bound to proteins or other matrix – at 18 h, 20 µM in data set [7] was determined as 0.008. This molecule returned a logD in data set [5] of 3.
Consider `Nc1nc(Nc2ccc3nc(-c4ccc(F)cc4)cc(N)c3c2)cc(-c2ccccc2)n1`, for which the IC50 in data set [1] was 73 nM. Further, the MIC in data set [2] came out at 1.67 µM (≈ 0.706 µg/mL).
In turn, `Cc1cccc(-c2cc(Nc3ccc4nc(-c5ccc(F)cc5)cc(N)c4c3)nc(N)n2)c1` yielded a solubility at 24 h in data set [3] of 70 µM (≈ 30.6 µg/mL). This molecule also returned an IC50 in data set [1] of 96 nM. The results for the MIC (against Saccharomyces cerevisiae; in data set [2]) were more than 32 µg/mL and less than 0.81 µM, respectively. In addition, the MHC in data set [4] is more than 32 µg/mL. In data set [7], this molecule gave a fraction unbound at 18 h, 20 µM of 0.0144. In addition, the logD in data set [5] stood at 3.18.
In turn, `Nc1nc(Nc2ccc3nc(-c4ccc(F)cc4)cc(N)c3c2)cc(-c2ccc(F)cc2)n1` returned a solubility at 24 h in data set [3] of 12 µM (≈ 5.29 µg/mL). The same molecule returned an IC50 in data set [1] of 53 nM. The MIC in the data set with Saccharomyces cerevisiae was more than 32 µg/mL; in data set [2], 1.14 µM (≈ 0.502 µg/mL). Moreover, the MHC in data set [4] was more than 32 µg/mL. The molecule further came in with a fraction unbound at 18 h, 20 µM in data set [7] of 0.0249. Moreover, the logD in data set [5] came to 3.06.
In the case of `Nc1nc(Nc2ccc3nc(-c4ccc(F)cc4)cc(N)c3c2)cc(-c2ccccc2F)n1`, the IC50 in data set [1] came to 187 nM. The MIC in data set [2] was 3.21 µM (≈ 1.41 µg/mL).
For the molecule `Nc1nc(Nc2ccc3nc(-c4ccc(F)cc4)cc(N)c3c2)cc(-c2ccc(C(F)(F)F)cc2)n1`, in data set [3], the solubility at 24 h turned out to be 2450 µM (≈ 1200 µg/mL). In addition, the midpoint of inhibition in data set [1], the IC50, lay at 81 nM. Besides, the MIC against Saccharomyces cerevisiae was more than 32 µg/mL; in data set [2], 2.88 µM (≈ 1.41 µg/mL). Also, the intrinsic clearance (microsomal CLint) at 100 µM in data set [6] was less than 4 µL/min/mg. Further, the MHC in data set [4] was more than 32 µg/mL. Also, the logD in data set [5] amounted to 2.16.
In turn, `Cc1cccc(-c2cc(Nc3ccc4nccc(N)c4c3)nc(N)n2)c1` came in with an IC50 in data set [1] of 10800 nM. For the same molecule, in data set [2], the MIC was 48.9 µM (≈ 16.7 µg/mL).
Taken in the same sequence, the figures for `Nc1nc(Nc2ccc3nc(-c4ccc(F)cc4)cc(N)c3c2)cc(-c2ccccn2)n1` were 133 nM and 9.45 µM (≈ 4 µg/mL).
As for `Nc1nc(Nc2cnc3ccccc3c2)cc(-c2ccc(C(F)(F)F)cc2)n1`, the IC50 in data set [1] was 2050 nM. Moreover, the MIC in data set [2] was 66.6 µM (≈ 25.4 µg/mL).
Taken in the same sequence, the figures for `Cc1cc(Nc2ccc3nc(C)ccc3c2)nc(C)n1` were more than 100000 nM and more than 121 µM.
Regarding `Cn1ccc(-c2cc(Nc3ccc4nc(-c5ccc(F)cc5)cc(N)c4c3)nc(N)n2)n1`, the midpoint of inhibition in data set [1], the IC50, lay at 1380 nM. The MIC in data set [2] was found to be 53.1 µM (≈ 22.6 µg/mL).
`CCc1cc(Nc2ccc3nc(-c4ccc(F)cc4)cc(N)c3c2)nc(N)n1`: 2400 nM corresponded to half-maximal inhibition in data set [1] (IC50). Further, the MIC in data set [2] is 15.1 µM (≈ 5.66 µg/mL).
Take `CC(C)c1cc(Nc2ccc3nc(-c4ccc(F)cc4)cc(N)c3c2)nc(N)n1`: the IC50 in data set [1] was found to be 1470 nM. In addition, the MIC in data set [2] stood at 7.28 µM (≈ 2.83 µg/mL).
Taken in the same sequence, the figures for `COc1ccccc1-c1cc(Nc2ccc3nc(-c4ccc(F)cc4)cc(N)c3c2)nc(N)n1` were less than 620 nM and 4.42 µM (≈ 2 µg/mL).
Taken in the same sequence, the figures for `Nc1nc(Nc2cnc3ccccc3c2)cc(-c2cccc(Cl)c2)n1` were 5770 nM and more than 73 µM.
